Screening data as filed in PubChem BioAssay.
Compounds with a hit are over-represented: about 9.2% of the library has one in this group of screens.
Autophagy HCS = alters autophagy in cells; MEF GFP-LC3 puncta imaging; test concentration mostly 10 µM; calls only at 10 µM (by protocol); 0.98% of 190,000 active; AID 463193;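 active = percentage of spot-positive cells more than 3 SD above its plate mean, without a fluorescence outlier flag or 80% toxicity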;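 also: spot-positive cell cutoff set from DMSO-treated cells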
Dynein transport = dynein cargo transport inhibition | 0.47% of 220,000 active | z-score, hits read low | 3617.4 mouse cells, GR-EGFP nuclear translocation imaging; test concentration mostly 20 µM; stimulated with dexamethasone, 1 µM; stronger effect = lower value;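 active = plate z-score of nuclear minus cytoplasmic receptor signal below a set negative limit, without overly bright fluorescence or cell loss, cut at about -3.5 in these data, passing the limit was not always enough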;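 also: z-score of nuclear minus cytoplasmic ring GR-EGFP intensity difference per well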
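Also added – dexamethasone, 1.0 µM final · Buffer or medium – tet-free, stripped-serum medium · Schedule – induction 48 h, compound 1 h, agonist 30 min · Detection – formaldehyde fixation, Hoechst nuclear stain, 10x automated fluorescence imaging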
L major viab = inhibitors of Leishmania major promastigote growth | Leishmania major promastigotes, resazurin fluorescence viability | inhibition, % at 10 µM | 9% of 200,000 active | AID 1063; in the data active = inhibition above about 50%;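 also: promastigotes grown with compound for 44 hours at 28 °C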
HCT116 bCat-KO = beta-catenin-lacking colon tumor cell growth suppression | HCT116 beta-catenin knockout viability, CellTiter-Glo, 60 h; stronger effect = lower value | viability, % at 10 µM | 1.5% of 140,000 active;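 active = viability at or under a set limit, the compound median less 4 SD, cut at about 6% in these data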;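 also: 0% = Hyamine 1622 control at 20 µM and 100% = untreated cell control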
HCT116 PTEN-null = PTEN-deleted cell growth suppression; AID 827; 1.2% of 140,000 active; viability, % at 10 µM; HCT116 PTEN-null viability, CellTiter-Glo, 60 h; stronger effect = lower value;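 active = viability at or below a set limit, 4 SD under the median of all tested compounds, cut at about 3.7% in these data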;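 also: PTEN knockout HCT116 line with beta catenin targeted HCT116 as companion control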
The depositor's hits bear a star; i = inactive; / = no result given; + = active, no number.

SMILES	Autophagy HCS	Dynein transport	L major viab	HCT116 bCat-KO	HCT116 PTEN-null
Cc1csc(NC(=O)c2cc([N+](=O)[O-])cc([N+](=O)[O-])c2)n1	i	2.12	93.9*	80.0	85.0
CCCN1CCC(NC(=O)Nc2cccc3ccccc23)CC1	/	0.37	/	/	/
COc1ccc2cc3cc(C(=O)NC(C)C)oc3nc2c1	i	-0.52	88.5*	93.6	91.2
CCOC(=O)C1(CC/C(C)=N\NC(N)=O)CC(C)(C)OC1=O (stereo not drawn)	+	-0.887	2.7	97.3	105.0
Clc1ccc(-c2nc3cnccn3c2Nc2ccc3c(c2)OCO3)cc1	/	1.04	30.3	29.5	23.6
CCCn1c(SCC(=O)NC2CCCCC2C)n[nH]c1=O (stereo not drawn)	i	-0.475	-5.4	96.0	90.9
Oc1ccccc1N=Cc1c(O)ccc2ccccc12	/	-1.52	/	/	/
CCC(CC)C1C(C#N)=C(N)Oc2n[nH]c(C)c21 (stereo not drawn)	i	0.71	98.9*	53.5	75.3
CCOC(=O)C1=C(CSc2nc3ccccc3s2)NC(=O)NC1c1cc(C)ccc1C (stereo not drawn)	i	0.816	60.2*	61.5	64.0
CCn1c(SCc2ccccc2)nnc1C1CCN(S(=O)(=O)c2ccc(OC)cc2)CC1	i	-0.467	90.6*	54.4	63.0
Cc1cnc(NC(=O)CCCc2nc3ccccc3s2)s1	+	-0.422	4.0	14.7	9.8
CS(=O)(=O)N(Cc1ccccc1)c1ccc(C(=O)NCCSc2ccccn2)cc1	i	0.675	59.7*	87.3	80.3
CC(=O)OCC(=O)C1(O)CCC2C3CCC4=CC(=O)C=CC4(C)C3C(O)CC21C (stereo not drawn)	/	-0.879	/	/	/
O=C(O)COCC(=O)N1CCCN(c2nc3ccc(Cl)cc3s2)CC1	/	-0.236	/	/	/
Cc1ccc(S(=O)(=O)CC(C)N2CCN(C3CCCCC3)CC2)cc1 (stereo not drawn)	i	-0.0373	90.4*	91.9	88.6
COc1ccccc1OCCCCNC(C)(C)C	i	-0.708	5.5	100.4	93.6
COc1ccc(NC2=Nc3ccccc3N3C2=Nc2c(c(C)nn2-c2ccc(C)cc2)C3c2cccnc2)cc1 (stereo not drawn)	i	0.254	3.3	60.1	38.3
O=[N+]([O-])c1ccc(N2CCN(CCOCCO)CC2)c([N+](=O)[O-])c1	i	-0.756	0.7	/	/
COc1ccc2cc(C(=O)C3CCCN(C(=O)CCc4cnn(C)c4)C3)ccc2c1 (stereo not drawn)	i	0.192	0.3	/	/
CC(=O)N(c1ccccc1C)C1CCCC1	i	-0.872	-1.6	100.3	104.2
CCCCCn1c(=O)[nH]c2cc(C(=O)NCCCN3CCCCC3)ccc2c1=O	i	0.213	5.7	66.4	64.4
Cc1ccc(CN2C(=O)CCC2C(=O)NC2CC2)cc1 (stereo not drawn)	i	-0.721	-5.5	89.4	90.9
C/C(=N\Nc1nc2ccccc2[nH]1)c1ccc(Cl)s1	i	-1.26	89.7*	49.2	59.1
O=C(Nc1cccc(S(=O)(=O)N2CCOCC2)c1)c1cn(-c2ccccc2)nc1-c1ccc(F)cc1	i	-0.814	99.5*	68.1	57.9
Cc1cccc(NC(=O)CCC(=O)N/N=C/c2ccco2)c1	i	-0.159	-6.7	101.3	95.0
SMILES	Autophagy HCS	Dynein transport	L major viab	HCT116 bCat-KO	HCT116 PTEN-null
COc1ccc(C(=O)C2CCCN(C(=O)C3=CCCC3)C2)cc1OC (stereo not drawn)	i	-0.214	-0.6	/	/
Fc1cccc2sc(Nc3nc4cc5c(cc4s3)OCO5)nc12	i	-0.279	60.1*	66.4	66.1
CC1CCCC(NC(=O)CNC(=S)N(Cc2ccccc2)Cc2cccs2)C1C (stereo not drawn)	i	3.07	45.5	/	/
C=CCNC(=O)c1onc(CSc2ccc(OC)cc2)c1C(=O)O	i	-0.638	-11.1	107.5	104.7
O=C(CSc1nc(SCC(=O)NCc2ccccc2)n(-c2ccccc2)n1)NCc1ccccc1	i	-0.483	94.2*	94.5	91.1
CC1(/[N+]([O-])=C\c2ccccc2F)CCCCC1=O (stereo not drawn)	/	-0.767	/	/	/
S=C(NCC1CCCO1)Nc1ccccc1Cl (stereo not drawn)	i	-0.361	64.5*	92.2	93.9
CS(=O)(=O)N1CCCC(C(=O)NCCc2ccccc2)C1 (stereo not drawn)	i	0.521	-2.3	94.8	85.8
C/C(=N\NC(=O)c1ccccc1)c1ccc(N2CCOCC2)cc1	i	-3.63*	-0.9	103.8	103.0
Nc1nnc(SCC(=O)OCC(=O)NC23CC4CC(CC(C4)C2)C3)s1	i	-0.867	10.9	/	/
COCCNC(=O)c1ccc(NC(=O)C2(c3ccccc3)CCCC2)cc1	i	1.4	5.8	/	/
CN(c1cccc(NC(=O)CN(c2cccc(Cl)c2)S(=O)(=O)c2ccc(Cl)cc2)c1)S(C)(=O)=O	i	0.0979	72.2*	88.6	68.4
Cc1cc(OCc2nc(-c3ccc(NC(=O)c4cccnc4)cc3)no2)ccc1Cl	i	0.228	-4.1	52.4	70.1
O=C(Nc1cccc(-n2cnnn2)c1)c1ccco1	i	-0.965	94.9*	95.4	92.4
COc1ccc(C(CC(=O)O)NC(=O)COc2ccc(C)cc2)cc1OC (stereo not drawn)	i	-0.397	1.8	81.8	95.0
Cc1ccc(/C=C2/SC(=S)N(CCC(=O)N3CCN(C)CC3)C2=O)cc1	i	0.347	97.0*	/	/
COc1ccccc1CC(=O)NNS(=O)(=O)c1ccccc1[N+](=O)[O-]	i	-0.805	-4.9	/	/
O=C(CNC(=O)c1ccccc1F)N/N=C/c1cc(Br)ccc1OC(=O)/C=C/c1ccco1	i	-0.322	87.2*	15.2	9.2
Cc1cc(N2C3CCC2CC(O)(c2ccc(F)cc2)C3)nc(-c2ccccc2)n1 (stereo not drawn)	i	-0.863	58.1*	58.2	60.2
CCN(CC)CC#CCC(O)(c1ccccc1)c1ccccc1	i	-0.19	77.1*	/	/
CN1CCN(CCC(=O)N/N=C/c2ccccc2F)CC1	/	-0.684	/	/	/
Cc1nc2ccccc2nc1OCC(=O)Nc1ccccc1	i	0.29	-6.8	/	/
Cc1ccc(NC(=S)c2nc3ccccc3[nH]2)c(C)c1	i	-0.256	86.9*	43.6	48.5
CCN(CC)c1ccc(NC(=O)c2cnccn2)cc1S(=O)(=O)Nc1ccc(OC)cc1	i	-0.0764	64.0*	42.1	40.8
Cn1c(=N)n(CC(O)c2cccc3ccccc23)c2ccccc21 (stereo not drawn)	i	0.316	101.8*	28.7	32.1
Cc1sc(NC(=O)Cc2ccc3c(c2)OCO3)nc1-c1ccc2c(c1)CCN2C(=O)c1ccccc1F	i	0.0484	98.9*	57.8	73.2
CCC(=O)N1CCN(c2nc(-c3ccccc3)c3c(c2C#N)CCCC3)CC1	i	0.24	76.0*	89.4	88.0
O=C(Nc1ccccc1)OC1CC2CC1C1CCCC21 (stereo not drawn)	i	0.0318	1.5	/	/
Cc1ccnc2nc(C(=O)OCC(=O)c3c[nH]c4ccccc34)nn12	/	0.363	/	/	/
